# Measurements: PubChem BioAssay AID588791 (Southern Research Specialized Biocontainment Screening …, 2011)
# Calls of active or inactive are those of the source.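 The calls were made as follows: active = virus titer falling by more than one log, over tenfold fewer virus than untreated infected wells; inactive = the rest.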
# System: HEp-2 cells, RSV plaque reduction, virus titer
# Assay: inhibitors of RSV replication, plaque titer, late-stage follow-up, orthogonal assay for RSV inhibitor project, cell-based, set 5 (AID 588791)
# Details: stronger effect = lower value
# How it was run: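 Material: RSV Long-infected HEp-2 cells; Timing: 48 h compound treatment, 37 °C; Detection: plaque assay on HEp-2, neutral red staining.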
Structure (SMILES),log virus titer change (at 10 µM),"log virus titer change (titer change, at 2.5 µM)","log virus titer change (titer change, at 5 µM)"
CC(C)c1ccc(Cn2c(=O)n(Cc3ccc(C(=O)NCC4COC4)cc3)c(=O)c3ccccc32)cc1,-5.75,-3.06,-5.75
CC(C)c1ccc(Cn2c(=O)n(Cc3ccc(C(=O)NCC4COC4)cc3)c(=O)c3cccnc32)cc1,-2.72,0.155,-0.572
CC(C)(C)c1ccc(Cn2c(=O)n(Cc3ccc(C(=O)NCC4COC4)cc3)c(=O)c3ccccc32)cc1,-3.4,0.138,-1.13
CC(C)c1ccc(Cn2c(=O)n(Cc3ccc(C(=O)NCC4COC4)cc3)c(=O)c3ncccc32)cc1,0.144 (inactive),0.21,0.267
